Experimental findings from ChEMBL document CHEMBL1136326, “New benzylidenethiazolidinediones as antibacterial agents” (2003) are described below.

In brackets after ≈: the same amount, converted by molar mass.

Holding throughout (format): functional
For one assay, the system named is Staphylococcus aureus. Briefly: Minimal inhibitory concentration (antibacterial activity) against Staphylococcus aureus Oxford (SAUR). In short, it runs like this:
(§1)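 Broth microdilution in cation-adjusted Mueller Hinton broth. Compounds in DMSO were diluted 1:10 with water to a 256 ug/mL solution, then serially 2-fold diluted, giving 0.06 to 64 μg/mL. Inoculum about 1 × 10^6 cfu/mL. Incubation at 35 C for 24 h. MIC is the lowest concentration that inhibits visible growth.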

In a further assay the test system is Enterococcus faecalis. Briefly: Minimal inhibitory concentration (antibacterial activity) against Enterococcus faecalis 7 (EFAE). In short, it runs like this: as §1
Assay [1] can be described thus: Minimal inhibitory concentration (antibacterial activity) against […] ERY2 (SPNE). In short, it runs like this:
as §1

Where [2] appears, read: Staphylococcus aureus, read-out: MIC.
Where [3] appears, read: Enterococcus faecalis, read-out: MIC.
Setting [4] is: Streptococcus pneumoniae, read-out: MIC.

By MIC is commonly meant the lowest concentration that inhibits growth of the organism.

As for `CCCc1c(OC[C@H](O)COc2ccc(/C=C3\SC(=O)NC3=O)cc2)ccc(Cl)c1Cl`, the MIC in the assay on Staphylococcus aureus (setting [2]) worked out at 1 mg/L (≈ 2.07 µM); in the assay with Enterococcus faecalis (setting [3]) it was 64 mg/L (≈ 133 µM); in assay [1] (setting [4]) it was 1 mg/L (≈ 2.07 µM).
In the case of `O=C1NC(=O)/C(=C/c2ccc(OCC(O)COc3ccc(Cl)c(Cl)c3Cl)cc2)S1` (centres undefined), the MIC (in the assay with Staphylococcus aureus (setting [2]); in the assay with Enterococcus faecalis (setting [3]); in assay [1] (setting [4])) was above 64 mg/L each time.
Consider `CCCc1c(OCC(O)COc2ccc(CC3SC(=O)NC3=O)cc2)ccc(Cl)c1Cl` (centres undefined), for which the MIC in the assay on Staphylococcus aureus (setting [2]) stood at 8 mg/L (≈ 16.5 µM); with Enterococcus faecalis (setting [3]), 16 mg/L (≈ 33 µM); in assay [1] (setting [4]), 8 mg/L (≈ 16.5 µM).
As for `O=C1NC(=O)/C(=C/c2ccc(OCC(O)COc3ccc(Cl)c(Cl)c3)cc2)S1` (centres undefined), the MIC (in the assay with Staphylococcus aureus (setting [2]); with Enterococcus faecalis (setting [3]); in assay [1] (setting [4])) was above 64 mg/L throughout.
`CCCc1c(OCC(O)COc2ccc(/C=C3\CC(=O)NC3=O)cc2)ccc(Cl)c1Cl` (centres undefined): the MIC was above 64 mg/L in the assay with Staphylococcus aureus (setting [2]), 64 mg/L (≈ 138 µM) in the assay on Enterococcus faecalis (setting [3]) and 64 mg/L (≈ 138 µM) in assay [1] (setting [4]).
Turning to `CCCc1ccccc1OCC(O)COc1ccc(/C=C2\SC(=O)NC2=O)cc1` (centres undefined), the results for the MIC (with Staphylococcus aureus (setting [2]); in the assay on Enterococcus faecalis (setting [3]); in assay [1] (setting [4])) were 16 mg/L (≈ 38.7 µM), above 64 mg/L and 2 mg/L (≈ 4.84 µM), respectively.
As for `CCCc1c(OC[C@@H](O)COc2ccc(/C=C3\SC(=O)NC3=O)cc2)ccc(Cl)c1Cl`, the MIC with Staphylococcus aureus (setting [2]) was determined as 2 mg/L (≈ 4.15 µM); in the assay on Enterococcus faecalis (setting [3]) it was 4 mg/L (≈ 8.29 µM); in assay [1] (setting [4]), 2 mg/L (≈ 4.15 µM).
Turning to `CCCc1c(OCC(O)COc2ccc(/C=C3\OC(=O)NC3=O)cc2)ccc(Cl)c1Cl` (centres undefined), the MIC in the assay with Staphylococcus aureus (setting [2]) was 16 mg/L (≈ 34.3 µM); in the assay on Enterococcus faecalis (setting [3]) it was 16 mg/L (≈ 34.3 µM); in assay [1] (setting [4]), 32 mg/L (≈ 68.6 µM).
As to `O=C1NC(=O)/C(=C/c2ccc(OCC(O)COc3ccccc3)cc2)S1` (centres undefined), the MIC is above 64 mg/L in the assay with Staphylococcus aureus (setting [2]), above 64 mg/L in the assay with Enterococcus faecalis (setting [3]) and 64 mg/L (≈ 172 µM) in assay [1] (setting [4]).
Regarding `CCCc1c(OCC(N)COc2ccc(/C=C3\SC(=O)NC3=O)cc2)ccc(Cl)c1Cl` (centres undefined), the results for the MIC (in the assay on Staphylococcus aureus (setting [2]); in the assay on Enterococcus faecalis (setting [3]); in assay [1] (setting [4])) were 16 mg/L (≈ 33.2 µM), 32 mg/L (≈ 66.5 µM) and 2 mg/L (≈ 4.15 µM), respectively.
For the molecule `CCCc1c(OCC(O)COc2ccc(/C=C3\SC(=O)N(C)C3=O)cc2)ccc(Cl)c1Cl` (stereo in doubt; 6), the MIC (in the assay with Staphylococcus aureus; against Enterococcus faecalis; in assay [1]) was above 64 mg/L in each case.
Turning to `CCCc1c(OCC(O)COc2ccc(/C=C3\NC(=O)NC3=O)cc2)ccc(Cl)c1Cl` (centres undefined), the MIC (in the assay with Staphylococcus aureus (setting [2]); in the assay on Enterococcus faecalis (setting [3]); in assay [1] (setting [4])) was 4 mg/L (≈ 8.6 µM) in each case.
In the case of `CCCc1c(OCC(O)COc2ccc(/C=C3\SC(=O)N(C)C3=O)cc2)ccc(Cl)c1Cl` (stereo in doubt; 12), the MIC worked out at 8 mg/L (≈ 16.1 µM) against Staphylococcus aureus, 4 mg/L (≈ 8.06 µM) against Enterococcus faecalis and 1 mg/L (≈ 2.01 µM) in assay [1].
Take `CCCc1c(OCC(=O)COc2ccc(/C=C3\SC(=O)NC3=O)cc2)ccc(Cl)c1Cl`: the MIC (in the assay on Staphylococcus aureus (setting [2]); in the assay with Enterococcus faecalis (setting [3]); in assay [1] (setting [4])) was above 64 mg/L throughout.
Regarding `CCc1ccccc1OCC(O)COc1ccc(/C=C2\SC(=O)NC2=O)cc1` (centres undefined), the MIC with Staphylococcus aureus (setting [2]) worked out at 16 mg/L (≈ 40.1 µM); in the assay on Enterococcus faecalis (setting [3]), 32 mg/L (≈ 80.1 µM); in assay [1] (setting [4]) it was 16 mg/L (≈ 40.1 µM).
In the case of `Cc1ccccc1OCC(O)COc1ccc(/C=C2\SC(=O)NC2=O)cc1` (centres undefined), the MIC in the assay on Staphylococcus aureus (setting [2]) was 64 mg/L (≈ 166 µM); in the assay with Enterococcus faecalis (setting [3]), above 64 mg/L; in assay [1] (setting [4]), 32 mg/L (≈ 83 µM).
Turning to `CCCc1cc(Cl)c(Cl)cc1OCC(O)COc1ccc(/C=C2\SC(=O)NC2=O)cc1` (centres undefined), the results for the MIC (in the assay on Staphylococcus aureus (setting [2]); in the assay with Enterococcus faecalis (setting [3]); in assay [1] (setting [4])) were 8 mg/L (≈ 16.6 µM), 8 mg/L (≈ 16.6 µM) and 4 mg/L (≈ 8.29 µM), respectively.
`CCCc1c(OCCCOc2ccc(/C=C3\SC(=O)NC3=O)cc2)ccc(Cl)c1Cl`: the MIC (in the assay on Staphylococcus aureus (setting [2]); in the assay with Enterococcus faecalis (setting [3]); in assay [1] (setting [4])) was above 64 mg/L throughout.
